# The list is not random: actives were taken first. Their share in the collection is about 1.4%.
# SR-BI DiI inh – inhibitors of SR-BI mediated HDL lipid uptake, primary screen, ldlA[mSR-BI] cells, fluorescence, single point; hit rate 0.96% among 320,000; AID 488896, 2010; inhibition, % at 12.5 µM; ldlA[mSR-BI] CHO cells, DiI-HDL uptake fluorescence, 3 h;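 active = mean replicate inhibition of at least 70% and a set share of replicates each scoring 70 or more; inconclusive = meets just one of the two criteria; inactive = fails both criteria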;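 note: 0% = median of neutral control wells and 100% = median of positive control wells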
# Target sequence (Q61009 whole entry, looked up): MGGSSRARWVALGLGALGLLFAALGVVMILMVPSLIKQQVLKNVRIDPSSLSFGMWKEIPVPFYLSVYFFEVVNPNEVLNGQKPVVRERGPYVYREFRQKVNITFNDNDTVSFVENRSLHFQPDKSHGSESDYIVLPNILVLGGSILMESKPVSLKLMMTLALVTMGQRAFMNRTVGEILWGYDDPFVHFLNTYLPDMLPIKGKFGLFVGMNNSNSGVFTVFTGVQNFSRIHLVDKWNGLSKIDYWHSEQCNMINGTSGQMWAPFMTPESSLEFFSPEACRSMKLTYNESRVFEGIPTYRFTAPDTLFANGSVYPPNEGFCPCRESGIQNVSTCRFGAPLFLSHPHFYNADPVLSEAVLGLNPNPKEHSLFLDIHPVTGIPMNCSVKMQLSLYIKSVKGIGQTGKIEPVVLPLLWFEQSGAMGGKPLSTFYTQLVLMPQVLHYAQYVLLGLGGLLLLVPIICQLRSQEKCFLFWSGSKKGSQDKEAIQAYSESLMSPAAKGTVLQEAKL
# Vif inh – HIV Vif self-association inhibitors, primary screen, imaging, HEK293T, single point; hit rate 0.35% among 340,000; inhibition, % at 7.49 µM; HEK293T cells, Vif self-association by quenched fluorescence, 24 h; in the data active = inhibition above about 50%, passing the limit was not always enough; inconclusive = no clear call, values can overlap the other calls; inactive = below about 31%
# SR-BI DiI-HDL act – activators of SR-BI mediated DiI-HDL uptake, primary screen, ldlA[mSR-BI] CHO cells, DiI fluorescence; 3 h; 100 = double the neutral-control signal; activation, % at 12.5 µM; hit rate 0.096% among 320,000; AID 504775, 2011;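 active = mean replicate activation of at least 60% and every replicate at or above 60%; inconclusive = mean or all-replicate condition met, but not both; inactive = mean below 60% and not all replicates reaching 60%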;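 note: 0% = median plate neutral-control signal and 100% = twice that signal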
#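 material = CHO ldlA[mSR-BI] cells | medium = Ham's F12 with 0.5% BSA, HEPES 25 mM, pH 7.4 | reagent = fluorescent DiI-HDL, 10 µg/mL final | compound dosing = single-point compound dose | incubation = 3 h, 37 °C | measured by = bottom-read fluorescence, 550/595 nm | measure = HDL uptake via cellular fluorescence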
# PKA-R1A activ – activators of PKA-R1A holoenzyme, primary screen, biochemical, fluorescence polarization, Cy5-IP20, bovine R1A, mouse PKAc; cAMP-dependent protein kinase type I-alpha regulatory subunit (Bos taurus) + …; PKA-R1A dissociation; scaled: DMSO 0%, 113 µM cGMP 100%; hit rate 0.083% among 340,000; AID 504707, 2011; activation, % at 11.4 µM;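 active = percent activation above the mean of all tested compounds plus 3 SD, cut at about 19% in these data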;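 note: higher means more PKAc released from R1A so a rise in polarization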
# PKA-R2B act – activators of PKA-R2B holoenzyme, primary screen, biochemical, fluorescence polarization, Cy5-IP20, human | cAMP-dependent protein kinase catalytic subunit beta (Homo sapiens) + cAMP-dependent … | PKA-R2B holoenzyme dissociation; R2B truncated from residue 108, S112A mutant; 0% DMSO only, 100% 113 µM cGMP | activation, % at 11.4 µM | hit rate 0.079% among 340,000 | AID 504700, 2011;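 active = activation above a cutoff set at the mean over all compounds plus 3 SD, cut at about 18% in these data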;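 note: higher means more holoenzyme dissociation and a rise in polarization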
# DiI quencher – DiI fluorescence quenching in cell-free counter-screen | shares compounds with SR-BI DiI inh | cell-free DiI-HDL fluorescence quenching, 30 min | AC50, µM (doses to about 35 µM), for the others: at the top dose activity change, negative = quenching | hit rate 20% among 470 | AID 540326;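 active = quenching, a falling signal, with AC50 below a set limit tied to the top valid dose, actives reach about 32 µM in these data; inconclusive = no clear call, values can overlap the other calls; inactive = rising signal, and the rest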
# Starred values were filed as active, the others as inactive; i = inactive; ? = inconclusive; . = no result shown.
SMILES,SR-BI DiI inh,Vif inh,SR-BI DiI-HDL act,PKA-R1A activ,PKA-R2B act,DiI quencher
COc1ccc(/C=C/C(=O)OCCNC(=O)c2ccncc2)cc1OC,-3,-1,3,0,9,.
CN(C)S(=O)(=O)N1CCN(C(=O)N(c2ccccc2)c2ccccc2)CC1,?,6,-70,-5,-5,-2%
COc1ccccc1-n1cnc2cc(NCc3ccco3)ccc21,76*,-13,-76,2,5,-19%
CCOC(=O)Nc1ccc2c(c1)N(C(=O)C(C)N1CCCC1)c1ccccc1CC2 (centres undefined),-16,10,16,-6,-9,-1%
COc1ccc(-c2cc3ccc(OCC(=O)NCC4CCC(C(=O)O)CC4)cc3oc2=O)cc1 (centres undefined),15,3,-15,-5,3,.
COc1ccc(-c2nc(-c3ccc4c(c3)OCO4)[nH]c2-c2ccc(OC)cc2)cc1,105*,-10,-105,-5,-2,2.7µM*
O=C(OCCNc1ncc(C(F)(F)F)cc1Cl)c1ccc(S(=O)(=O)N2CCOCC2)cc1,81*,-1,-81,7,-4,1%
Cc1c(Br)cccc1NC(=O)c1sccc1-n1cccc1,59,-5,-59,-2,-2,.
COc1ccc(C(=O)Nc2nc3ccccc3[nH]2)cc1OC,14,2,-14,-8,-5,.
Cc1ccc2nc(C)cc(C(=O)Nc3nccs3)c2c1,36,20,-36,6,13,.
Cc1ccc([C@@H]2[C@@H]3C(=O)N(c4ccccc4)C(=O)[C@@H]3[C@]3(C)C(=O)N(Cc4ccc(-c5ccccc5)cc4)CC(=O)N23)o1,7,.,-7,-12,1,.
COc1ccc(-c2nnc(SCC(=O)Nc3ncc(C(F)(F)F)cc3Cl)n2CC(C)C)cc1,25,-2,-25,4,8,-6%
Cc1ccc(NC(=O)CSc2nnc([C@H](C)NC(=O)OC(C)(C)C)o2)c(C)c1,73*,0,-73,.,.,0%
CCN=C1SC(CC(=O)Nc2ccccc2OCC)C(=O)N1CC (centres undefined),70,-7,-70,2,0,.
Cc1ccsc1/C=N/NC(=O)c1ccncc1,32,8,-32,0,-10,.
Cc1ccc(NC(=O)c2ccc3c(c2)CCN3S(C)(=O)=O)cc1C,?,3,-70,-5,10,0%
COc1ccccc1Nc1nc(-c2sc(NC(=O)c3ccccc3)nc2C)cs1,59,3,-59,5,-10,.
O=C(C1=COCCO1)N(Cc1nnc(-c2ccccc2Cl)o1)C1CC1,?,-7,-75,-9,4,-3%
O=C(NNC(=O)c1cc(Br)ccc1O)c1csc(N2CCOCC2)n1,128*,7,-128,5,-6,1µM*
COc1cc(/C=N\Nc2nncn2N)ccc1OC(C)=O,-18,-1,18,1,13,.
O=C(NCC1CCCC(CNC(=O)N2CCc3ccccc32)C1)N1CCc2ccccc21 (centres undefined),65,-9,-65,7,2,.
N=c1c2c(ncn1CCCO)Oc1c(ccc3ccccc13)C2c1ccccc1 (centres undefined),-12,-5,12,-10,-11,.
O=C(c1ccccc1)N1N=C(c2cccs2)CC1c1ccccc1O (centres undefined),3,1,-3,4,4,.
COC(=O)Nc1nc(C)c(C(=O)c2ccccc2)s1,-22,13,22,-1,-2,.
O=C(N[C@@H]1C/C=C\C[C@@H](CC(=O)N(CCO)Cc2ccccc2)C(=O)NCCOC1=O)OCC1c2ccccc2-c2ccccc21,78*,-1,-78,-15,-12,-9%
SMILES,SR-BI DiI inh,Vif inh,SR-BI DiI-HDL act,PKA-R1A activ,PKA-R2B act,DiI quencher
Cc1c(C(=O)Nc2ccc(Cl)cc2)c2ccccn2c1CCc1ccncc1,97*,-11,-97,-1,4,32µM*
CC(C)c1ccc(OCCCN2CCCC2)cc1,-24,-11,24,5,6,.
COc1ccc2c(c1)CC(C1(O)C(=O)N(C)c3ccccc31)C2=O (centres undefined),85*,-3,-85,5,6,-5%
Cc1c(C(=O)N2CC3(CC(c4cccc(NC(=O)CC(c5ccccc5)c5ccccc5)c4)=NO3)C[C@@H]2C(N)=O)cc([N+](=O)[O-])cc1[N+](=O)[O-] (some centres undefined),14,-2,-14,-2,4,i
Cc1ccccc1SCC(=O)OCC(=O)NCCNC(=O)COC(=O)CSc1ccccc1C,-15,8,15,-19,-6,.
O=C(Nc1nnc(CCS(=O)(=O)c2ccc3ccccc3c2)s1)c1ccc([N+](=O)[O-])cc1,-15,-2,15,-3,-5,.
CCc1ccc(N2CC(C(=O)NCCC3=CCCCC3)CC2=O)cc1 (centres undefined),0,6,0,6,6,.
Cc1ccccc1Cn1c(O)c(N=NC(=S)Nc2ccccc2F)c2ccccc21,46,6,-46,4,-6,.
Cc1cc(NC(=O)CSc2nc3c(C)c(C)ccc3cc2C)no1,-4,7,4,-7,-7,.
O=C(Nc1ccc(S(=O)(=O)N2CCCC2)cc1)c1ccc([N+](=O)[O-])cc1,13,-2,-13,-3,3,.
N#Cc1ccc(CN2CCN(C(=O)c3ccc(S(=O)(=O)NCc4ccco4)cc3)CC2)cc1,?,-3,-72,-2,9,0%
Oc1ccc(-c2cnc(-c3ccc(O)cc3)nc2)cc1,16,36,-16,3,-3,.
O=C(NCCc1ccc(Cl)cc1)c1ccc(NC2=NC3CS(=O)(=O)CC3S2)cc1 (centres undefined),1,-2,-1,-6,-5,.
COc1ccc2sc(-c3ccc(N(C)C)cc3)c(C#Cc3cncn3C)c2c1,77*,14,-77,5,-4,2.2µM*
CC(OC(=O)Cc1n[nH]c(=O)c2ccccc12)C(=O)N(C)c1ccccc1 (centres undefined),.,.,.,-7,-7,.
CCOC(=O)C1CCN(C(=O)Cn2nc(C)n3nc(-c4ccc(OC)cc4)cc3c2=O)CC1,61,7,-61,5,-4,-1%
